# Measured values: ChEMBL document CHEMBL1153798, “Substituted tetrahydroquinolines as potent allosteric inhibitors of reverse transcriptase and its key mutants” (Bioorg Med Chem Lett, 2009)
# Tests used:
# [1] = system: Human immunodeficiency virus 1; experiment: Ratio of IC50 for HIV1 carrying reverse transcriptase K103N/Y181C mutant to IC50 for wild type HIV1 in the presence of 40% normal human serum; type: functional
# [2] = system: Human immunodeficiency virus 1; experiment: Antiviral activity against HIV1 carrying reverse transcriptase K103N/V179E mutant infected human MT4 cells by phenoscreen assay in the presence of 40 percent normal human serum; type: functional, organism-based; settings: Human immunodeficiency virus 1, MT4
# Summary of the method: (§1)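 Phenotypic recombinant-virus assay (Phenoscreen, Monogram Bioscience), run with 40% normal human serum present. IC50 is the compound concentration in cell culture that inhibits viral replication by 50%.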
# [3] = system: Human immunodeficiency virus 1; experiment: Antiviral activity against HIV1 carrying reverse transcriptase […]/G190A mutant infected human MT4 cells in the presence of 40 percent normal human serum; type: functional; summary of the method: as §1
# [4] = system: Human immunodeficiency virus 1; experiment: Ratio of IC50 for HIV1 carrying reverse transcriptase […]/ Y181C/G190A mutant to IC50 for wild type HIV1 in the presence of 40% normal human serum; type: functional
# [5] = system: Human immunodeficiency virus 1; experiment: Antiviral activity against HIV1 carrying reverse transcriptase K103N mutant infected human MT4 cells by phenoscreen assay in the presence of 40 percent normal human serum; type: functional, organism-based; settings: Human immunodeficiency virus 1, MT4; summary of the method: as §1
# [6] = system: Human immunodeficiency virus 1; experiment: Antiviral activity against HIV1 carrying reverse transcriptase K101E/G190A mutant infected human MT4 cells by phenoscreen assay in the presence of 40 percent normal human serum; settings: Human immunodeficiency virus 1, MT4
# [7] = system: Human immunodeficiency virus 1; experiment: Ratio of IC50 for HIV1 carrying reverse transcriptase G190A mutant to IC50 for wild type HIV1 in the presence of 40% normal human serum; type: functional
# [8] = system: Human immunodeficiency virus 1; experiment: Antiviral activity against HIV1 carrying reverse transcriptase Y181C mutant infected human MT4 cells by phenoscreen assay in the presence of 40 percent normal human serum; type: functional, organism-based; settings: Human immunodeficiency virus 1, MT4; summary of the method: as §1
# Rattus norvegicus = experiment: Hepatic clearance in rat at 10 mg/kg, po and 2 mg/kg, iv; settings: in vivo
# [9] = Half life in Sprague-Dawley rat at 10 mg/kg, po and 2 mg/kg, iv; type: ADME, organism-based; settings: in vivo
# [10] = system: Human immunodeficiency virus 1; experiment: Ratio of IC50 for HIV1 carrying reverse transcriptase K103N/V179E mutant to IC50 for wild type HIV1 in the presence of 40% normal human serum; type: functional
# [11] = system: Human immunodeficiency virus 1; experiment: Antiviral activity against HIV1 carrying reverse transcriptase G190A mutant infected human MT4 cells by phenoscreen assay in the presence of 40 percent normal human serum; settings: Human immunodeficiency virus 1, MT4
# [12] = system: Human immunodeficiency virus 1; experiment: Antiviral activity against HIV1 carrying reverse transcriptase Y181C/G190A mutant infected human MT4 cells by phenoscreen assay in the presence of 40 percent normal human serum; type: functional, organism-based; settings: Human immunodeficiency virus 1, MT4; summary of the method: as §1
# [13] = system: Human immunodeficiency virus 1; experiment: Ratio of IC50 for HIV1 carrying reverse transcriptase Y188L mutant to IC50 for wild type HIV1 in the presence of 40% normal human serum; type: functional
# [14] = system: Human immunodeficiency virus 1; experiment: Antiviral activity against HIV1 carrying reverse transcriptase Y188L mutant infected human MT4 cells by phenoscreen assay in the presence of 40 percent normal human serum; type: functional, organism-based; settings: Human immunodeficiency virus 1, MT4; summary of the method: as §1
# [15] = system: Human immunodeficiency virus 1; experiment: Antiviral activity against HIV1 carrying reverse transcriptase K103N/G190A mutant infected human MT4 cells by phenoscreen assay in the presence of 40 percent normal human serum; type: functional, organism-based; settings: Human immunodeficiency virus 1, MT4; summary of the method: as §1
# [16] = system: Human immunodeficiency virus 1; experiment: Ratio of IC50 for HIV1 carrying reverse transcriptase K103N mutant to IC50 for wild type HIV1 in the presence of 40% normal human serum; type: functional
# [17] = system: Human immunodeficiency virus 1; experiment: Antiviral activity against HIV1 R8 infected human MT4 cells assessed as drug level required for 95% inhibition in the presence of 50% normal human serum; type: functional
# Summary of the method: (§2)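 Spread assay: MT-4 human T-lymphoid cells in RPMI 1640 with either 10% FBS or 50% NHS; CIC95 taken as the concentration blocking >95% of virus spread. Wild-type virus H9IIIB or R8 as stated per line. Geometric mean of at least two determinations, individual values within 25% of the mean.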
# [18] = system: Human immunodeficiency virus 1; experiment: Ratio of IC50 for HIV1 carrying reverse transcriptase G190S mutant to IC50 for wild type HIV1 in the presence of 40% normal human serum; type: functional
# [19] = Inhibition of HIV1 reverse transcriptase K103 mutant
# [20] = system: Human immunodeficiency virus 1; experiment: Antiviral activity against HIV1 carrying reverse transcriptase V106A/G190A/F227L mutant infected human MT4 cells by phenoscreen assay in the presence of 40 percent normal human serum; type: functional, organism-based; settings: Human immunodeficiency virus 1, MT4; summary of the method: as §1
# [21] = system: Human immunodeficiency virus 1; experiment: Antiviral activity against HIV1 carrying reverse transcriptase K103N/ Y181C/G190A mutant infected human MT4 cells by phenoscreen assay in the presence of 40 percent normal human serum; type: functional, organism-based; settings: Human immunodeficiency virus 1, MT4; summary of the method: as §1
# [22] = system: Human immunodeficiency virus 1; experiment: Antiviral activity against HIV1 infected human MT4 cells by phenoscreen assay in the presence of 40 percent normal human serum; type: functional, organism-based; settings: Human immunodeficiency virus 1, MT4
# [23] = system: Human immunodeficiency virus 1; experiment: Antiviral activity against HIV1 carrying reverse transcriptase K101E/ Y181C/G190A mutant infected human MT4 cells by phenoscreen assay in the presence of 40 percent normal human serum; settings: Human immunodeficiency virus 1, MT4
# [24] = system: Human immunodeficiency virus 1; experiment: Ratio of IC50 for HIV1 carrying reverse transcriptase V106A/G190A/F227L mutant to IC50 for wild type HIV1 in the presence of 40% normal human serum; type: functional
# [25] = system: Human immunodeficiency virus 1; experiment: Ratio of IC50 for HIV1 carrying reverse transcriptase Y181C mutant to IC50 for wild type HIV1 in the presence of 40% normal human serum; type: functional
# [26] = system: Human immunodeficiency virus 1; experiment: Ratio of IC50 for HIV1 carrying reverse transcriptase K103N/P225H mutant to IC50 for wild type HIV1 in the presence of 40% normal human serum; type: functional
# [27] = system: Human immunodeficiency virus 1; experiment: Antiviral activity against HIV1 carrying reverse transcriptase K103N/P225H mutant infected human MT4 cells by phenoscreen assay in the presence of 40 percent normal human serum; type: functional, organism-based; settings: Human immunodeficiency virus 1, MT4; summary of the method: as §1
# [28] = system: Human immunodeficiency virus 1; experiment: Ratio of IC50 for HIV1 carrying reverse transcriptase Y181C/G190A mutant to IC50 for wild type HIV1 in the presence of 40% normal human serum; type: functional
# [29] = system: Human immunodeficiency virus 1; experiment: Antiviral activity against HIV1 R8 infected human MT4 cells assessed as drug level required for 95% inhibition in the presence of 10% fetal bovine serum; type: functional; summary of the method: as §2
# [30] = system: Human immunodeficiency virus 1; experiment: Ratio of IC50 for HIV1 carrying reverse transcriptase […]/G190A mutant to IC50 for wild type HIV1 in the presence of 40% normal human serum; type: functional
# [31] = system: Human immunodeficiency virus 1; experiment: Antiviral activity against HIV1 carrying reverse transcriptase […] mutant infected human MT4 cells by phenoscreen assay in the presence of 40 percent normal human serum; type: functional, organism-based; settings: Human immunodeficiency virus 1, MT4; summary of the method: as §1
# [32] = system: Human immunodeficiency virus 1; experiment: Ratio of IC50 for HIV1 carrying reverse transcriptase K103N/G190A mutant to IC50 for wild type HIV1 in the presence of 40% normal human serum; type: functional
# [33] = system: Human immunodeficiency virus 1; experiment: Antiviral activity against HIV1 carrying reverse transcriptase G190S mutant infected human MT4 cells by phenoscreen assay in the presence of 40 percent normal human serum; settings: Human immunodeficiency virus 1, MT4
# [34] = system: Human immunodeficiency virus 1; experiment: Ratio of IC50 for HIV1 carrying reverse transcriptase […] mutant to IC50 for wild type HIV1 in the presence of 40% normal human serum; type: functional
# [35] = system: Human immunodeficiency virus 1; experiment: Antiviral activity against HIV1 3B infected human MT4 cells assessed as drug level required for 95% inhibition in the presence of 10% fetal bovine serum; type: functional; summary of the method: as §2
# [36] = system: Human immunodeficiency virus 1; experiment: Antiviral activity against HIV1 3B infected human MT4 cells assessed as drug level required for 95% inhibition in the presence of 50% normal human serum; type: functional; summary of the method: as §2
compound,measurement,setting,value
CS(=O)(=O)c1ccc(NC(=O)CSC(=O)N2CCCc3cc(Cl)cc(Cl)c32)c(Cl)c1,fold change (FC),[1],33.2
same,IC50,[2],7.5 nM
same,fold change (FC),[3],>56
same,fold change (FC),[4],>56
same,IC50,[5],2 nM
same,IC50,[6],> 250 nM
same,fold change (FC),[7],34.8
same,IC50,[8],86.6 nM
same,CL,Rattus norvegicus,84 mL/min/kg
same,half-life,[9],1.7 h
same,fold change (FC),[10],1.7
same,IC50,[11],157 nM
same,IC50,[12],> 250 nM
same,fold change (FC),[13],>56
same,IC50,[14],> 250 nM
same,IC50,[15],57.2 nM
same,fold change (FC),[16],0.4
same,Activity,[17],5.7 nM
same,fold change (FC),[18],>56
same,IC50,[19],3 nM
same,IC50,[20],> 250 nM
same,IC50,[21],> 250 nM
same,IC50,[22],4.5 nM
same,IC50,[23],> 250 nM
same,fold change (FC),[24],>56
same,fold change (FC),[25],19
same,fold change (FC),[26],2.1
same,IC50,[27],9.3 nM
same,fold change (FC),[28],>56
same,Activity,[29],5.6 nM
same,fold change (FC),[30],>56
same,IC50,[31],50.5 nM
same,fold change (FC),[32],21.3
same,IC50,[33],> 250 nM
same,fold change (FC),[34],11
Cc1cc(C)c(N(C)C(=O)SCC(=O)Nc2ccc(S(N)(=O)=O)cc2Cl)c(C)c1,IC50,[19],9 nM
Cc1cccc2c1N(C(=O)SCC(=O)Nc1ccc(S(N)(=O)=O)cc1Cl)CCC2,ID95,[35],47 nM
same,IC50,[19],4 nM
same,ID95,[36],219 nM
NS(=O)(=O)c1ccc(NC(=O)CCC(=O)N2CCCc3cc(Cl)cc(Cl)c32)c(Cl)c1,Activity,[35],406 nM
same,Activity,[36],5 µM
